Data from PMC3361693 (Chemistry & biology, 2012).
In brackets after ≈: the same amount, converted by molar mass. Read-outs that look alike come from different tables or passages of the source.

Columns and labels:
E. coli JB525 [1] = test: QS inhibition: GFP production in E. coli JB525; type: cell-based, Escherichia coli
[2] = system: NO production by LPS-stimulated RAW264.7 murine macrophages; test: Inhibition of NO production by LPS-stimulated murine macrophages; type: cell-based; details: Mus musculus
V. harveyi BB120 [3] = test: microbe, parasite or virus in culture; type: cell-based, Vibrio harveyi
[4] = Cytotoxicity / cell survival in Raw264.7 cells; details: mouse
TNF-α = test: qRT-PCR transcript level in LPS-stimulated RAW 264.7 cells: TNF-α; type: cell-based, murine; details: after 6 h of treatment
Outline: (§1)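 Murine RAW264.7 macrophages were LPS-stimulated and treated with the test compound for 6 h, alongside untreated LPS-stimulated cells. RNA was isolated and reverse-transcribed to cDNA. Transcripts of TNF-α, IL-1β, IL-6 and iNOS were quantified by qRT-PCR and expressed as fold change versus untreated cells. Three replicates were run, reported as mean ± standard deviation, with Student's t-test (p < 0.05).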

IL-1β = test: qRT-PCR transcript level in LPS-stimulated RAW 264.7 cells: IL-1β; type: cell-based, murine; details: after 6 h of treatment
Outline: as §1

V. harveyi BB120 [5] = test: Growth inhibitory; type: cell-based, Vibrio harveyi
Raw264.7 cells = test: Cytotoxicity / cell survival in Raw264.7 cells; details: for IC50: read-out: Cytotoxicity in Raw264.7 cells (IC50), Raw264.7 cells
E. coli JB525 [6] = test: Growth inhibitory; type: cell-based, Escherichia coli
iNOS = test: qRT-PCR transcript level in LPS-stimulated RAW 264.7 cells: iNOS; type: cell-based, murine; details: after 6 h of treatment
Outline: as §1

IL-6 = test: qRT-PCR transcript level in LPS-stimulated RAW 264.7 cells: IL-6; type: cell-based, murine; details: after 6 h of treatment
Outline: as §1

[7] = Escherichia coli, read-out: QS inhibition (IC50) E. coli, dash with footnote d
[8] = RAW264.7, read-out: NO inhibition (IC50), dash with footnote b
[9] = Vibrio harveyi, read-out: QS inhibition (IC50) V. harveyi, dash with footnote d
[10] = read-out: QS inhibition (IC50) E. coli, inhibition of GFP production, E. coli JB525, OHHL autoinducer
[11] = read-out: QS inhibition (IC50) V. harveyi, inhibition of bioluminescence, V. harveyi BB120
[12] = Escherichia coli, read-out: QS inhibition (IC50) E. coli
[13] = RAW264.7, read-out: NO inhibition (IC50 ± SD)
[14] = Vibrio harveyi, read-out: QS inhibition (IC50) V. harveyi

Row | SMILES | IC50 (E. coli JB525 [1]; [7]) [µg/mL] | IC50 (V. harveyi BB120 [3]; [9]) [µg/mL] | IC50 [4] [µM] | IC50 (E. coli JB525 [1]; [10]) [µM] | IC50 (V. harveyi BB120 [3]; [11]) [µM] | growth inhibitory effects: none observed up to concentration (V. harveyi BB120 [5]) [µM] | IC50 (Raw264.7 cells) [µM] | IC50 [2, 13] [µM] | IC50 (V. harveyi BB120 [3]; [14]) [µM] | IC50 ([4]; RAW264.7 macrophage cells) [µM] | further results
1 | O=C1OCCC1O (racemic) [Compound 6, (R/S)-2-hydroxy-γ-butyrolactone] | > 125 | > 125 | > 98 |  |  |  |  |  |  |  | IC50 [2, 8]: > 30 µg/mL
2 | O=C(/C=C/CCl)O[C@@H]1COC(=O)C1 [Compound 1, Honaucin A] |  |  |  | 38.5 | 5.6 | > 610 | > 49 |  |  |  | reduction in transcripts of TNF-α (TNF-α): −9.3 fold; reduction in transcripts of IL-1β (IL-1β): −154.6 fold; therapeutic window between NO inhibitory effect and cytotoxicity (Raw264.7 cells; RAW264.7 cells, cytotoxicity IC50 vs NO inhibition IC50): greater than ten-fold; growth inhibitory effects: none observed up to concentration (E. coli JB525 [6]): > 610 µM; reduction in transcripts of iNOS (iNOS): −11.8 fold; reduction in transcripts of IL-6 (IL-6): −19.0 fold
3 | CCOC(=O)C[C@H](O)COC(=O)/C=C/CCl [Compound 2, Honaucin B] |  |  |  | 908 | 17.6 | > 458 | 16 |  |  |  | growth inhibitory effects: none observed up to concentration (E. coli JB525 [6]): > 458 µM
4 | COC(=O)C[C@H](O)COC(=O)/C=C/CCl [Compound 3, Honaucin C] |  |  |  | 576 | 14.6 | > 483 | 30 |  |  |  | growth inhibitory effects: none observed up to concentration (E. coli JB525 [6]): > 483 µM
5 | O=C1C[C@H](O)CO1 [Compound 4, (S)-3-hydroxy-γ-butyrolactone] | > 125 | > 125 | > 98 |  |  |  |  |  |  |  | 
6 | O=C1C[C@@H](O)CO1 [Compound 5, (R)-3-hydroxy-γ-butyrolactone] | > 125 | > 125 | > 98 |  |  |  |  |  |  |  | 
7 | O=C(O)/C=C/CCl [Compound 7, 4-chlorocrotonic acid] |  |  |  |  |  |  |  | 28 ± 4.3 | 72.5 | 80 | IC50 (E. coli JB525 [1]; [12]): 152 µM
8 | C/C=C/C(=O)O [Compound 9, crotonic acid] | > 125 | > 125 |  |  |  |  |  | > 116 |  | > 116 | IC50 [2, 8]: > 30 µg/mL
9 | O=C(O)/C=C/CF [Compound 13, 4-fluorocrotonic acid] |  |  | > 288 |  |  |  |  | 11.6 ± 4.3 | 167 |  | IC50 (E. coli JB525 [1]; [12]): > 304 µM
10 | O=C(O)/C=C/CBr [Compound 14, 4-bromocrotonic acid] |  |  |  |  |  |  |  | 3.5 ± 0.5 | 10.5 | 35 | MIC (antibiotic effect) (E. coli JB525 [6]): 188 µM (≈ 31 µg/mL)
11 | O=C(O)/C=C/CI [Compound 15, 4-iodocrotonic acid] |  |  |  |  |  | > 32 |  | 1.2 ± 0.2 | 1.2 | 10 | MIC (antibiotic effect) (E. coli JB525 [6]): 18 µM (≈ 3.82 µg/mL)
12 | O=C(/C=C/CCl)O[C@H]1COC(=O)C1 [Compound 17, epi-honaucin A] |  |  |  | 260 | 22.1 |  | > 49 |  |  |  | 
